Experimental findings from publication PMC4281931 (Anticancer research, 2013) are described below.

This assay concerns the target PARP-1 (poly ADP-ribose polymerase) (Homo sapiens, UniProt P09874). As to the kind of experiment: PARP-1 chemiluminescent assay kit. The format is biochemical. The settings on record: read-out: % (inhibition at 21.35 μM). In short, it runs like this: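 Human PARP-1 activity was measured with a chemiluminescent kit, run per the maker's protocol. PARP-1 incorporates biotinylated NAD into biotinyl-poly(ADP-ribose) on immobilized histone substrate. The biotinylated substrate was incubated with the test compound at several concentrations in assay buffer containing PARP-1 enzyme. The read-out was chemiluminescence.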

For orientation: inhibition means the change of the read-out against control, counted positive when it falls.

The structures appear in SMILES notation.

Sequence of PARP-1 (poly ADP-ribose polymerase) (P09874 2-1014): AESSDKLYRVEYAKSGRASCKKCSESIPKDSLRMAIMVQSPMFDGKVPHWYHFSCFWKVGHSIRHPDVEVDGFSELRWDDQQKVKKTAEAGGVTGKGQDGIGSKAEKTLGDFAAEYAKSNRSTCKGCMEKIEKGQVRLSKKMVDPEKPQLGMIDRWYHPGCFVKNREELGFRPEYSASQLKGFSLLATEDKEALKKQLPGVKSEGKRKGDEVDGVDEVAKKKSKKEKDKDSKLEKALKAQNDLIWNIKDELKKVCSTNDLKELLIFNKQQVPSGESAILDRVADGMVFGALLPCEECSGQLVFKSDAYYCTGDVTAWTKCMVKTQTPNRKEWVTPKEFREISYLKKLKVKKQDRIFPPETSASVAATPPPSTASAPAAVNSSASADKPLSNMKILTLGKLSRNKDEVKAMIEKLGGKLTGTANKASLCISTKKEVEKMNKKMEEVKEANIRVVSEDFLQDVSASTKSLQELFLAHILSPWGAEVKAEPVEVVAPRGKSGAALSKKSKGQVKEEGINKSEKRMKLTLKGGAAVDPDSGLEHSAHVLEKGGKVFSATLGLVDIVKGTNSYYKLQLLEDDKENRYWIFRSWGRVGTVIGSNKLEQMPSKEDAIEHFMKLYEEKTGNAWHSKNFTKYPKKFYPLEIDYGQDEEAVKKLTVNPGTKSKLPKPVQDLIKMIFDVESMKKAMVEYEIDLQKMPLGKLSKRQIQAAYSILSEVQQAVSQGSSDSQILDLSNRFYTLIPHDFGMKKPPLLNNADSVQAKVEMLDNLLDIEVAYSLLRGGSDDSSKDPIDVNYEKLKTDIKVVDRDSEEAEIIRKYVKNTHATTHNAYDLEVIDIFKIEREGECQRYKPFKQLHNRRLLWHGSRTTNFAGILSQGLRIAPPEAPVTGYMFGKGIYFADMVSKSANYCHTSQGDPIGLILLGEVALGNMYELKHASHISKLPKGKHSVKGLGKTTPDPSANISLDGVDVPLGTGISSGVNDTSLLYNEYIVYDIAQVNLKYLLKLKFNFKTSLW

With `O=C1C[C@@H](c2ccccc2)Oc2c(Cc3ccccc3O)c(O)c(Cc3ccccc3O)c(O)c21` [dichamanetin], the inhibition at 21.35 µM was found to be 96.2%.
